Measurements: ChEMBL document CHEMBL4673212, “Investigation of synergistic antimicrobial effects of the drug combinations of meropenem and 1,2-benzisoselenazol-3(2H)-one derivatives on carbapenem-resistant Enterobacteriaceae producing NDM-1” (Eur J Med Chem, 2018)
In brackets after ≈: the same amount, converted by molar mass.

Tests used:
Morganella morganii [1] = assay: Synergistic antibacterial activity against carbapenem-resistant Morganella morganii isolate 26 assessed as fractional inhibitory concentration index in presence of meropenem by CLSI protocol based assay; assay type: functional
Outline: (§1)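 FIC index from MICs of compound alone, meropenem alone, and the 1:1 (mass) compound–meropenem combination, read by eye after overnight incubation in a CLSI-based assay. FIC index = MICcombo/MICcpd + MICcombo/MICMem. FIC index ≤0.5 counted as synergy. At least triplicate assays. Clinical NDM-1 isolates for 17-39; E. coli TG1 carrying the IncX3 blaNDM-1 plasmid for 15.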

Enterobacter cloacae [2] = assay: Synergistic antibacterial activity against carbapenem-resistant Enterobacter cloacae isolate 22 harboring CTX-M-14, TEM-1 and SHV-12 assessed as fractional inhibitory concentration index in presence of meropenem by CLSI protocol based assay; assay type: functional; outline: as §1
Enterobacter cloacae [3] = assay: Synergistic antibacterial activity against carbapenem-resistant Enterobacter cloacae isolate 18 harboring IMP-4 and TEM-1 assessed as fractional inhibitory concentration index in presence of meropenem by CLSI protocol based assay; assay type: functional
Enterobacter cloacae [4] = assay: Synergistic antibacterial activity against carbapenem-resistant Enterobacter cloacae isolate 07 harboring CTX-M-14, TEM-1 and SHV-12 assessed as fractional inhibitory concentration index in presence of meropenem by CLSI protocol based assay; assay type: functional; outline: as §1
Citrobacter freundii [5] = assay: Synergistic antibacterial activity against carbapenem-resistant Citrobacter freundii isolate 17 harboring SHV-12 assessed as fractional inhibitory concentration index in presence of meropenem by CLSI protocol based assay; assay type: functional; outline: as §1
Citrobacter freundii [6] = assay: Synergistic antibacterial activity against carbapenem-resistant Citrobacter freundii isolate 05 harboring SHV-12 assessed as fractional inhibitory concentration index in presence of meropenem by CLSI protocol based assay; assay type: functional; outline: as §1
Klebsiella oxytoca = assay: Synergistic antibacterial activity against carbapenem-resistant Klebsiella oxytoca isolate 03 harboring SHV-12 assessed as fractional inhibitory concentration index in presence of meropenem by CLSI protocol based assay; assay type: functional; outline: as §1
Escherichia coli [7] = assay: Synergistic antibacterial activity against carbapenem-resistant Escherichia coli isolate 45 assessed as fractional inhibitory concentration index in presence of meropenem by CLSI protocol based assay; assay type: functional; outline: as §1
Klebsiella pneumoniae [8] = assay: Synergistic antibacterial activity against carbapenem-resistant Klebsiella pneumoniae isolate 14 harboring CTX-M-14, KPC-2 and SHV-12 assessed as fractional inhibitory concentration index in presence of meropenem by CLSI protocol based assay; assay type: functional; outline: as §1
Morganella morganii [9] = assay: Growth inhibition of carbapenem-resistant Morganella morganii isolate 26 by CLSI protocol based assay; assay type: functional
Klebsiella pneumoniae [10] = assay: Synergistic antibacterial activity against carbapenem-resistant Klebsiella pneumoniae isolate 04 harboring CTX-M-14, VIM-1, TEM-1 and SHV-12 assessed as fractional inhibitory concentration index in presence of meropenem by CLSI protocol based assay; assay type: functional; outline: as §1
Enterobacter cloacae [11] = assay: Growth inhibition of carbapenem-resistant Enterobacter cloacae isolate 27 harboring CTX-M-3, CTX-M-14, TEM-1 and SHV-12 by CLSI protocol based assay; assay type: functional
Enterobacter cloacae [12] = assay: Growth inhibition of carbapenem-resistant Enterobacter cloacae isolate 19 harboring CTX-M-14 and KPC-2 by CLSI protocol based assay; assay type: functional
Citrobacter freundii [13] = assay: Growth inhibition of carbapenem-resistant Citrobacter freundii isolate 43 by CLSI protocol based assay; assay type: functional
Citrobacter freundii [14] = assay: Growth inhibition of carbapenem-resistant Citrobacter freundii isolate 17 harboring SHV-12 by CLSI protocol based assay; assay type: functional
Escherichia coli [15] = assay: Growth inhibition of carbapenem-resistant Escherichia coli isolate 33 harboring CTX-M-15 by CLSI protocol based assay; assay type: functional
Klebsiella pneumoniae [16] = assay: Growth inhibition of carbapenem-resistant Klebsiella pneumoniae isolate 14 harboring CTX-M-14, KPC-2 and SHV-12 by CLSI protocol based assay; assay type: functional
Klebsiella pneumoniae [17] = assay: Growth inhibition of carbapenem-resistant Klebsiella pneumoniae isolate 04 harboring CTX-M-14, VIM-1, TEM-1 and SHV-12 by CLSI protocol based assay; assay type: functional
Enterobacter cloacae [18] = assay: Potentiation of meropenem-induced antibacterial activity against carbapenem-resistant Enterobacter cloacae isolate 28 harboring TEM-1 and SHV-12 assessed as meropenem MIC by CLSI protocol based assay (reference value: 32 ug/ml); assay type: functional
Enterobacter cloacae [19] = assay: Potentiation of meropenem-induced antibacterial activity against carbapenem-resistant Enterobacter cloacae isolate 27 harboring CTX-M-3, CTX-M-14, TEM-1 and SHV-12 assessed as meropenem MIC by CLSI protocol based assay (reference value: 32 ug/ml); assay type: functional
Enterobacter cloacae [20] = assay: Potentiation of meropenem-induced antibacterial activity against carbapenem-resistant Enterobacter cloacae isolate 19 harboring CTX-M-14 and KPC-2 assessed as meropenem MIC by CLSI protocol based assay (Rvb >= 128 ug/ml); assay type: functional
Enterobacter cloacae [21] = assay: Potentiation of meropenem-induced antibacterial activity against carbapenem-resistant Enterobacter cloacae isolate 18 harboring IMP-4 and TEM-1 assessed as meropenem MIC by CLSI protocol based assay (reference value: 32 ug/ml); assay type: functional
Enterobacter cloacae [22] = assay: Potentiation of meropenem-induced antibacterial activity against carbapenem-resistant Enterobacter cloacae isolate 08 harboring CTX-M-14, TEM-1 and SHV-12 assessed as meropenem MIC by CLSI protocol based assay (reference value: 32 ug/ml); assay type: functional
Citrobacter freundii [23] = assay: Potentiation of meropenem-induced antibacterial activity against carbapenem-resistant Citrobacter freundii isolate 43 assessed as meropenem MIC by CLSI protocol based assay (Rvb >= 128 ug/ml); assay type: functional
Citrobacter freundii [24] = assay: Potentiation of meropenem-induced antibacterial activity against carbapenem-resistant Citrobacter freundii isolate 05 harboring SHV-12 assessed as meropenem MIC by CLSI protocol based assay (Rvb >= 128 ug/ml); assay type: functional
Escherichia coli [25] = assay: Potentiation of meropenem-induced antibacterial activity against carbapenem-resistant Escherichia coli isolate 45 assessed as meropenem MIC by CLSI protocol based assay (Rvb >= 128 ug/ml); assay type: functional
Escherichia coli [26] = assay: Potentiation of meropenem-induced antibacterial activity against carbapenem-resistant Escherichia coli isolate 34 harboring CTX-M-15, TEM-1 and SHV-12 assessed as meropenem MIC by CLSI protocol based assay (reference value: 64 ug/ml); assay type: functional
Escherichia coli [27] = assay: Potentiation of meropenem-induced antibacterial activity against carbapenem-resistant Escherichia coli isolate 33 harboring CTX-M-15 assessed as meropenem MIC by CLSI protocol based assay (reference value: 64 ug/ml); assay type: functional
Escherichia coli [28] = assay: Potentiation of meropenem-induced antibacterial activity against carbapenem-resistant Escherichia coli isolate 06 harboring CTX-M-14, CTX-M-3 and SHV-12 assessed as meropenem MIC by CLSI protocol based assay (Rvb >= 128 ug/ml); assay type: functional
Escherichia coli [29] = assay: Synergistic antibacterial activity against Escherichia coli TG1 transformed with IncX3 plasmid expressing blaNDM-1 assessed as fractional inhibitory concentration index in presence of meropenem incubated for overnight by CLSI protocol based assay; assay type: functional; conditions: time 12 hrs; outline: as §1
[30] = Growth inhibition of Escherichia coli TG1 transformed with IncX3 plasmid expressing blaNDM-1 incubated for overnight by CLSI protocol based assay; conditions: 12 h
Escherichia coli [31] = assay: Potentiation of meropenem-induced antibacterial activity against Escherichia coli TG1 transformed with IncX3 plasmid expressing blaNDM-1 assessed as bacterial growth inhibition by measuring meropenem MIC incubated for overnight by CLSI protocol based assay; assay type: functional; conditions: time 12 hrs

Compound | fractional inhibitory concentration index (FICI) (Morganella morganii [1]) | fractional inhibitory concentration index (FICI) (Enterobacter cloacae [2]) | fractional inhibitory concentration index (FICI) (Enterobacter cloacae [3]) | fractional inhibitory concentration index (FICI) (Enterobacter cloacae [4]) | fractional inhibitory concentration index (FICI) (Citrobacter freundii [5]) | fractional inhibitory concentration index (FICI) (Citrobacter freundii [6]) | fractional inhibitory concentration index (FICI) (Klebsiella oxytoca) | fractional inhibitory concentration index (FICI) (Escherichia coli [7]) | fractional inhibitory concentration index (FICI) (Klebsiella pneumoniae [8]) | MIC (Morganella morganii [9]) [µg/mL] | fractional inhibitory concentration index (FICI) (Klebsiella pneumoniae [10]) | MIC (Enterobacter cloacae [11]) [µg/mL] | MIC (Enterobacter cloacae [12]) [µg/mL] | MIC (Citrobacter freundii [13]) [µg/mL] | MIC (Citrobacter freundii [14]) [µg/mL] | MIC (Escherichia coli [15]) [µg/mL] | MIC (Klebsiella pneumoniae [16]) [µg/mL] | MIC (Klebsiella pneumoniae [17]) [µg/mL] | MIC (Enterobacter cloacae [18]) [µg/mL] | MIC (Enterobacter cloacae [19]) [µg/mL] | other results
CC(C)(C)OC(=O)NCCn1[se]c2ccccc2c1=O | 0.05 | 0.25 | 0.63 | 0.19 | 0.09 | 0.13 | 0.13 | 0.06 | 0.13 | ≥ 128 | 0.5 | ≥ 128 | ≥ 128 | ≥ 128 | ≥ 128 | ≥ 128 | ≥ 128 | ≥ 128 | 4 | 4 | MIC (Enterobacter cloacae [20]): 16 µg/mL; MIC (Enterobacter cloacae [21]): 16 µg/mL; MIC (Enterobacter cloacae [22]): 4 µg/mL; MIC (Citrobacter freundii [23]): 16 µg/mL; MIC (Citrobacter freundii [24]): 8 µg/mL; MIC (Escherichia coli [25]): 4 µg/mL; MIC (Escherichia coli [26]): 4 µg/mL; MIC (Escherichia coli [27]): 8 µg/mL; MIC (Escherichia coli [28]): 8 µg/mL; fractional inhibitory concentration index (FICI) (Escherichia coli [29]): 0.047; MIC [30]: >= 128 ug ml-1; MIC (Escherichia coli [31]): 2 µg/mL
O=c1c2ccccc2[se]n1-c1ccccc1 [EBSELEN] | 1.5 | 2 | 2.5 | 0.38 | 0.38 | 0.25 | 0.5 | 0.25 | 2 | ≥ 128 | 1 | ≥ 128 | ≥ 128 | ≥ 128 | ≥ 128 | ≥ 128 | ≥ 128 | ≥ 128 | 64 | 64 | MIC (Enterobacter cloacae [20]): ≥ 128 µg/mL; MIC (Enterobacter cloacae [21]): 64 µg/mL; MIC (Enterobacter cloacae [22]): 32 µg/mL; MIC (Citrobacter freundii [23]): 32 µg/mL; MIC (Citrobacter freundii [24]): 16 µg/mL; MIC (Escherichia coli [25]): 16 µg/mL; MIC (Escherichia coli [26]): 16 µg/mL; MIC (Escherichia coli [27]): 16 µg/mL; MIC (Escherichia coli [28]): 64 µg/mL; fractional inhibitory concentration index (FICI) (Escherichia coli [29]): 0.5; MIC [30]: 64 µg/mL (≈ 233 µM); MIC (Escherichia coli [31]): 16 µg/mL
